# A selection: hits, their analogues and other compounds. The true share with any hit is near 1.3%.
# JMJD2C inh: inhibitors of human GASC-1 (JMJD2C) demethylase; 330,000 compounds, 0.069% hits; Q9H3R0; GST-JMJD2C(1-420) H3K9me3 demethylation, DELFIA europium; AID 2099; inhibition, % at 2.35 µM;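 active = more than half of a compound's replicate wells show inhibition beyond 50%, single wells judged on their own value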;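 also: signal counts dimethyl H3K9 product captured on neutravidin plate; 0% = median of DMSO wells and 100% = 0.3 times that DMSO median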
# GRK2 aptamer HTS: inhibitors of human GRK2 displacing RNA aptamer; bead flow cytometry, FAM-aptamer displacement from GRK2; inhibition of aptamer binding, % at 10 µM; 330,000 compounds, 0.59% hits; AID 488847;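 active = inhibition of aptamer binding above 40%, roughly 3 SD of noise, on plates passing a quality check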;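 also: median bead fluorescence of bound FAM aptamer so fluorescent compounds give negative values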
# Lipid droplet: hepatic lipid droplet formation modulation | AML12 mouse hepatocytes, oleate lipid droplets, BODIPY imaging | inhibition, % at 6.5 µM | 240,000 compounds, 0.4% hits | AID 1656;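 active = lipid droplet intensity inhibited by at least 50%, with more than 500 cells counted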
#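 Test system: AML12 hepatocytes (mouse); reagent: oleate loading, 100 µM; dosing: one dose, 6.5 µM compound; incubation: overnight exposure; signal: fluorescence imaging, 20x objective, two fields per well; read-out basis: % inhibition of corrected integrated BODIPY droplet signal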
# VLA-4 inh: inhibition in a human VLA-4 binding assay | P13612 | VLA-4 expressing cells, ligand binding flow cytometry | inhibition, % (about 7 µM as worked out from the volumes in the protocol) | 330,000 compounds, 0.2% hits; in the data active = inhibition above about 50%
# proCasp3 act: procaspase-3 (human) activation; P42574; recombinant procaspase-3 D3A, Ac-DEVD-pNA absorbance 405 nm; activation, % at 8.5 µM; 330,000 compounds, 0.11% hits;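 active = activation above the mean of all tested compounds plus 3 SD, cut at about 21% in these data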;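 also: 0% = DMSO alone and 100% = DMSO wells spiked with extra 5 µM PC-3 D3A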
# Target sequence (P42574 whole entry D9A/D28A/D175A): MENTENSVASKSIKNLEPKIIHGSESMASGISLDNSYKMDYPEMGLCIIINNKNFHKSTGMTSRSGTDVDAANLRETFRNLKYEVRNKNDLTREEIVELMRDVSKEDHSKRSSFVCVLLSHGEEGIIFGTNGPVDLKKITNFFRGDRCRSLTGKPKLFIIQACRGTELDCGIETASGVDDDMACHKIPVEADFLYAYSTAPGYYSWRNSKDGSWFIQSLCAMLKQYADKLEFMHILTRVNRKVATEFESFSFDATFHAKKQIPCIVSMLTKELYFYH
#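 System: Procaspase-3 D3A mutant. Medium: Zinc-free 300 mM NaCl, 50 mM HEPES, 0.01% Triton X-100. Schedule: 1 h preincubation plus 2 h reaction at 25 °C. Measured by: 405 nm absorbance of p-nitroaniline, reads at 0 and 120 min. Read-out: percent activation relative to control range.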
# procasp7 counter: counter-screen for procaspase-3 activators: activators of human procaspase-7 | 330,000 compounds, 0.093% hits | activation, % at 8.5 µM | P55210 | recombinant procaspase-7, Ac-DEVD-pNA absorbance 405 nm; D23A/D198A/D206A triple mutant, cannot self-cleave; scale: DMSO 0, 5 µM enzyme 100;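 active = percent activation above the screen-wide mean plus 3 SD, cut at about 25% in these data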
# Target sequence (P55210 whole entry D23A/D198A/D206A): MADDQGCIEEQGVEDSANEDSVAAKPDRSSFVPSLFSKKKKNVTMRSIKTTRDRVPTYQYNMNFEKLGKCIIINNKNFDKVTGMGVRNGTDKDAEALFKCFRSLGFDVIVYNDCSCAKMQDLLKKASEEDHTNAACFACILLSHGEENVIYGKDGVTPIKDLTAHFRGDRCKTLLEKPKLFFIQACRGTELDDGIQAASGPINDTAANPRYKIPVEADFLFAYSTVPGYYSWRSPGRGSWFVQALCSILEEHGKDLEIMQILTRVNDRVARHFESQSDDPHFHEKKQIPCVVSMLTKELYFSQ
#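 Assay system: Uncleavable procaspase-7 mutant enzyme | Input: 2 µM procaspase-7 mutant as dispensed | Timing: 1 h compound preincubation, 2 h substrate cleavage, 25 °C | Repeats: One well per compound | Control set: DMSO wells as 0%, DMSO with 5 µM added PC-7 as 100% | Technique: Epi-absorbance of released pNA at 405 nm, two timepoints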
# GRK2 CP1: human GRK2 inhibition confirmation, cherry pick 1 | shares compounds with GRK2 aptamer HTS | bead-bound GRK2, FAM-aptamer displacement, flow cytometry | aptamer displacement, % at 10 µM | 2,000 compounds, 4% hits | AID 504451;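 active = aptamer displacement above 40%, near three times the noise of non-fluorescent compounds, on plates passing quality checks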;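 also: negative values mostly reflect intrinsic compound fluorescence rather than true enhancement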
# Aptamer quench 1: fluorescent aptamer quenching in GRK2 counter-screen dose response; Fluorescent RNA aptamer beads, flow cytometry; stronger effect = higher value; fluorescence change (kMESF span), kMESF (no concentration beside the values); shares compounds with GRK2 aptamer HTS; 110 tested, under 10 active;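 active = compounds whose bead fluorescence drops by more than 37 kMESF across the dose range, marking them as dye quenchers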
# FAM quench CP1: counter-screen for GRK2 aptamer inhibitors: fluorescent aptamer quenchers. shares compounds with GRK2 aptamer HTS. Carboxyfluorescein RNA aptamer on beads, flow cytometry quenching; stronger effect = lower value. fluorescence response (% of DMSO), % at 10 µM. 2,000 tested, under 10 active. AID 504580;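 active = compounds that quench the bead-bound fluorescent RNA probe, cutting fluorescence to under half of the solvent control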;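 also: counterscreen run without GRK2 so only probe quenching by compound is measured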
# GRK2 confirm 2: confirmation of human GRK2 inhibitors binding RNA aptamer site | inhibition of aptamer binding, % at 10 µM | AID 504782 | shares compounds with GRK2 aptamer HTS | 360 tested, under 10 active | bead-bound GRK2, FAM-aptamer displacement, flow cytometry;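 active = inhibition of aptamer binding above 40%, about triple the noise seen with nonglowing compounds, on plates passing quality control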;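 also: negative values mostly come from compounds that fluoresce themselves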
# FAM quench CP2: counter-screen for GRK2 binding hits: quenchers of fluorescent RNA aptamer; shares compounds with GRK2 aptamer HTS; carboxyfluorescein RNA aptamer beads, flow cytometry quenching; stronger effect = lower value; fluorescence response vs DMSO, % at 10 µM; 360 tested, under 10 active; AID 588494;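 active = response vs DMSO under 50%, meaning signal dropped by over half, treated as fluorescence quencher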;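 also: labelled aptamer on streptavidin beads without GRK2 as a quench counter-screen; 100% = bead fluorescence of DMSO wells and lower means quenching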
# Starred values were filed as active, the others as inactive; x = no result shown.
SMILES,JMJD2C inh,GRK2 aptamer HTS,Lipid droplet,VLA-4 inh,proCasp3 act,procasp7 counter,GRK2 CP1,FAM quench CP1,others
CCN(CC)S(=O)(=O)c1ccc(N2CCOCC2)c(NC(=O)COc2ccccc2C#N)c1,0.0,3.0,-7.4,4.2,0.6,-2.2,x,x,
Cc1noc(C)c1COc1cccc(C(=O)NCc2cccc(Cl)c2)c1,14.4,5.0,x,7.5,-3.2,1.2,-2.6,99.6,
COc1ccc(NC(=O)c2nc3nc(C)cc(C(F)F)n3n2)cc1OC,-1.3,1.0,-19.0,11.7,10.1,-1.9,x,x,
O=C(Nc1ccc(N2CCCC2)c(Cl)c1)c1cccnc1,-10.9,60.0*,-6.3,1.0,-0.6,-3.4,-14.2,37.2*,
Cc1ccc(C)c(N2CCN(C(=O)CN3C(=S)NC(C)(C)CC3C)CC2)c1 (stereo unspecified),-4.9,1.0,-18.3,0.5,-3.5,-6.2,x,x,
Cc1ccc(NC(=O)c2cc(S(=O)(=O)N(C)C)ccc2N2CCCC2)cc1S(=O)(=O)N(C)C,-0.1,4.0,x,2.1,9.0,7.3,x,x,
Clc1ccc(-c2nc3cc(CN4CCCCC4)ccc3o2)cc1,-7.8,0.0,9.4,7.5,x,x,x,x,
Cc1c(C(=O)OC(C)C)sc(N)c1C(=O)OC(C)C,32.1,70.0*,-1.0,26.2,-5.0,1.7,x,x,GRK2 confirm 2=-3.9;FAM quench CP2=97.0
COc1cc(OC)c(C2=NOC(C(=O)O)C2)cc1Cl (stereo unspecified),-9.4,2.0,3.5,3.9,-4.7,5.7,x,x,GRK2 confirm 2=-25.8;FAM quench CP2=100.0
c1ccc2sc(N3CN(CCN4CCOCC4)CN(c4nc5ccccc5s4)C3)nc2c1,-6.4,31.0,x,-8.8,8.2,-7.5,-2.3,101.4,
Cc1nc(C)c(/C(O)=C/c2nc3ccc([N+](=O)[O-])cc3oc2=O)o1,-21.3,0.0,5.4,4.9,-8.7,-6.4,x,x,
C[C@H]1CN([C@@H](C)CO)C(=O)c2cccc(NC(=O)C3CC3)c2O[C@H]1CN(C)S(=O)(=O)c1cccs1,-28.6,1.0,x,12.3,-1.0,2.1,x,x,
Cc1cc(Cl)cc(C)c1OCCn1ccnc1,-6.3,42.0*,2.6,-6.7,-1.1,0.9,x,x,GRK2 confirm 2=-23.5;FAM quench CP2=100.0
O=C(O)CSCC(=O)N1CCN(S(=O)(=O)c2cc(Cl)cc(Cl)c2)CC1,33.9,1.0,-0.7,1.9,-8.6,5.4,x,x,
COc1ccccc1NC(=O)CC1CCCC1,3.5,61.0*,-10.2,11.3,1.6,6.4,-3.5,104.8,
CCCNC(=O)CSc1nc(-c2cccs2)cc(C(F)(F)F)n1,-7.8,0.0,x,-4.8,1.1,-2.2,x,x,
COc1ccc(OC)c(/C=C/C(=O)N(C)CC(=O)Nc2ccc(N3CCOCC3)cc2)c1,-0.4,1.0,x,3.5,0.4,-0.9,x,x,
Cn1cc(S(=O)(=O)Nc2ccc(Br)cc2F)c(=O)n(C)c1=O,-30.0,2.0,x,-2.3,-3.3,6.9,x,x,
Cc1ccc(OCC(=O)OCc2nc3scc(-c4ccccc4)c3c(=O)[nH]2)cc1C,-12.2,5.0,x,25.2,6.0,7.1,x,x,
CC1CCCN(C(=O)NC2CC(=O)N(c3ccc4c(c3)OCCO4)C2)C1 (stereo unspecified),10.3,1.0,x,7.1,4.9,-1.1,x,x,
CC1(C)Cc2c(sc(NC(=O)c3ccc(S(=O)(=O)N4CCCCCC4)cc3)c2C#N)C(C)(C)N1,-11.2,5.0,-1.1,13.8,5.6,-7.2,x,x,
CCNc1nc(NCC)n2c(SCC(=O)Nc3ccc(C)c(C)c3)nnc2n1,2.2,78.0*,x,0.0,10.0,-2.5,56.6*,154.9,Aptamer quench 1=-6.6
O=C(O)c1ccc2c(c1)[C@@H]1C=CC[C@@H]1[C@H](c1ccccn1)N2,-17.6,42.0*,x,-6.9,1.4,-3.5,22.6,100.7,
CCOC(CCNC(=O)c1cn(CCOC)c(=O)c2c1c1ccccc1n2C)OCC,23.3,0.0,-0.6,22.1,-1.6,6.2,x,x,
CN(C)CCCN(C(=O)c1ccc2c(c1)OCCO2)c1nc2cc3c(cc2s1)OCO3,1.4,0.0,1.1,0.0,-1.2,-3.4,x,x,
SMILES,JMJD2C inh,GRK2 aptamer HTS,Lipid droplet,VLA-4 inh,proCasp3 act,procasp7 counter,GRK2 CP1,FAM quench CP1,others
OCC[C@@H]1C[C@H](O)[C@@H](O)[C@@]2(CCCc3ccccc3O2)O1,12.1,3.0,1.2,13.7,3.8,3.2,x,x,
O=C(Nc1ccccc1N1CCN(c2ccccc2)CC1)c1ccccc1,-4.3,0.0,-25.5,1.0,-0.7,11.9,x,x,
CCNc1nc(NCC)n2c(SCC(=O)Nc3ccc(F)cc3)nnc2n1,10.7,23.0,x,-4.7,-3.6,8.5,x,x,
COc1cc2oc3cc(C#Cc4ccc(N)cc4)ccc3c(=O)c2cc1OC,10.3,70.0*,x,-66.6,-43.6,-22.8,3.1,97.9,
Cc1ccccc1NS(=O)(=O)c1cc(C(=O)Nc2cccc(N(C)S(C)(=O)=O)c2)ccc1C,-6.6,16.0,x,-19.2,0.3,-1.3,-1.2,101.0,
Nc1ccc(C(=O)N/N=C/c2cn(Cc3ccc(F)cc3)c3ccccc23)cc1,-7.3,0.0,-33.8,0.6,x,x,x,x,
CN(CC(=O)NCCc1ccc(S(N)(=O)=O)cc1)S(=O)(=O)c1ccc(Br)s1,-17.3,90.0*,-1.2,-4.8,0.2,0.7,1.9,97.9,
CN(Cc1ccccc1)S(=O)(=O)c1ccc2[nH]cc(C(=O)NCC3CCCO3)c(=O)c2c1 (stereo unspecified),x,45.0*,-4.2,-9.3,-4.3,12.9,2.1,100.8,
COc1ccc(CCC(=O)OCC(=O)Nc2ccccc2)cc1,-4.3,0.0,9.3,2.5,0.9,-5.6,x,x,
O=S1(=O)CCC(N=Nc2c(O)n(Cc3ccccc3)c3ccccc23)C1 (stereo unspecified),48.6,66.0*,0.9,-3.0,-6.2,12.0,-1.2,99.2,
CCNc1nc(NCC)n2c(SCC(=O)Nc3cc(OC)ccc3OC)nnc2n1,-9.4,0.0,x,-2.7,18.5,3.8,x,x,GRK2 confirm 2=-13.1;FAM quench CP2=101.0
CC1(C)CC(NC(=S)NC2CC2)CC(C)(C)N1,9.7,69.0*,6.6,9.4,-0.6,10.1,0.5,97.8,
Cc1cccc(OCCSc2nc3c([nH]2)c(=N)ncn3Cc2ccccc2)c1,-3.4,0.0,-14.0,4.4,16.2,3.5,x,x,
